# Laboratory results as given in ChEMBL document CHEMBL1949516, “Synthesis and antimycobacterial evaluation of N-substituted 3-aminopyrazine-2,5-dicarbonitriles” (Bioorg Med Chem Lett, 2012).
# Tests used:
# [1] = test system: Mycobacterium tuberculosis; assay: Antimycobacterial activity against Mycobacterium tuberculosis H37Rv CNCTC My 331/88 after 14 days by microdilution panel method; assay type: functional; conditions: H37Rv CNCTC My 331/88, 336 h
# In short: (§1)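 Compounds dissolved in DMSO, diluted in Šula's semisynthetic medium in microdilution panels. Cultures grown in Šula's medium, pH 5.5, 37 °C. After 14 days incubation, activity read visually as MIC (µg/mL), also converted to µmol/L. Pyrazinamide run as standard.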
# [2] = test system: Mycobacterium kansasii; assay: Antimycobacterial activity against Mycobacterium kansasii CNCTC My 235/80 after 6 days by microdilution panel method; assay type: functional; conditions: CNCTC My 235/80, 144 h
# In short: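 Microdilution panel; compounds dissolved in DMSO and diluted with Šula's semisynthetic medium. Cultures grown in Šula's semisynthetic medium, pH 5.5, 37 °C. After 6 days of incubation, MIC (µg/mL) read visually. MICs also converted to molar units (µmol/L). PZA run as standard.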
# [3] = Partition coefficient, log k of the compound; assay type: physicochemical; conditions: octanol/water
# In short: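 Capacity factor k measured by isocratic RP-HPLC on an end-capped non-polar C18 column, with methanol as organic modifier in the mobile phase. Value given as log k and used as a lipophilicity index converted to the logP scale.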
# [4] = test system: Mycobacterium avium; assay: Antimycobacterial activity against Mycobacterium avium CNCTC My 80/72 after 14 days by microdilution panel method; assay type: functional; conditions: CNCTC My 80/72, 336 h; in short: as §1
# [5] = test system: Mycobacterium avium; assay: Antimycobacterial activity against Mycobacterium avium CNCTC My 152/73 after 14 days by microdilution panel method; assay type: functional; conditions: CNCTC My 152/73, 336 h; in short: as §1
# [6] = Aqueous solubility of the compound; assay type: physicochemical; conditions: buffer
structure (smiles),measurement,setting,value
CCCCCCNc1nc(C#N)cnc1C#N,MIC,[1],25 µg/mL
same,MIC,[2],50 µg/mL
same,log K,[3],0.9133
same,MIC,[4],100 µg/mL
same,MIC,[5],100 µg/mL
N#Cc1cnc(C#N)c(NC2CCCC2)n1,MIC,[1],> 200 µg/mL
same,MIC,[2],> 200 µg/mL
same,log K,[3],0.7273
same,MIC,[4],> 200 µg/mL
same,solubility,[6],Insoluble
same,MIC,[5],> 200 µg/mL
N#Cc1cnc(C#N)c(NC2CCCCC2)n1,MIC,[1],> 200 µg/mL
same,MIC,[2],> 200 µg/mL
same,log K,[3],0.7896
same,MIC,[4],> 200 µg/mL
same,solubility,[6],Insoluble
same,MIC,[5],> 200 µg/mL
CCCCCNc1nc(C#N)cnc1C#N,MIC,[1],50 µg/mL
same,MIC,[2],100 µg/mL
same,log K,[3],0.7901
same,MIC,[4],100 µg/mL
same,MIC,[5],100 µg/mL
N#Cc1cnc(C#N)c(Cl)n1,MIC,[1],25 µg/mL
same,MIC,[2],> 200 µg/mL
same,log K,[3],0.5792
same,MIC,[4],100 µg/mL
same,MIC,[5],100 µg/mL
N#Cc1cnc(C#N)c(NC2CCCCCC2)n1,MIC,[1],> 200 µg/mL
same,MIC,[2],> 200 µg/mL
same,log K,[3],0.8789
same,MIC,[4],> 200 µg/mL
same,solubility,[6],Insoluble
same,MIC,[5],> 200 µg/mL
CN1CCN(c2nc(C#N)cnc2C#N)CC1,MIC,[1],> 200 µg/mL
same,MIC,[2],> 200 µg/mL
same,log K,[3],0.5946
same,MIC,[4],> 200 µg/mL
same,MIC,[5],> 200 µg/mL
CNc1nc(C#N)cnc1C#N,MIC,[1],100 µg/mL
same,MIC,[2],100 µg/mL
same,log K,[3],0.5859
same,MIC,[4],> 200 µg/mL
same,MIC,[5],> 200 µg/mL
CCCCNc1nc(C#N)cnc1C#N,MIC,[1],100 µg/mL
same,MIC,[2],100 µg/mL
same,log K,[3],0.7088
same,MIC,[4],100 µg/mL
same,MIC,[5],100 µg/mL
N#Cc1cnc(C#N)c(N2CCOCC2)n1,MIC,[1],200 µg/mL
same,MIC,[2],200 µg/mL
same,log K,[3],0.583
same,MIC,[4],> 200 µg/mL
same,MIC,[5],> 200 µg/mL
NC(=O)c1cnccn1 [PYRAZINAMIDE],MIC,[1],12.5 µg/mL
same,MIC,[2],> 200 µg/mL
same,log K,[3],0.0514
same,MIC,[4],> 200 µg/mL
same,MIC,[5],> 200 µg/mL
CCNc1nc(C#N)cnc1C#N,MIC,[1],100 µg/mL
same,MIC,[2],200 µg/mL
same,log K,[3],0.6146
same,MIC,[4],> 200 µg/mL
same,MIC,[5],> 200 µg/mL
CCCCCCCNc1nc(C#N)cnc1C#N,MIC,[1],12.5 µg/mL
same,MIC,[2],> 200 µg/mL
same,log K,[3],1.0243
same,MIC,[4],> 200 µg/mL
same,MIC,[5],> 200 µg/mL
CCN(CC)c1nc(C#N)cnc1C#N,MIC,[1],100 µg/mL
same,MIC,[2],100 µg/mL
same,log K,[3],0.6685
same,MIC,[4],> 200 µg/mL
same,MIC,[5],> 200 µg/mL
CCCCCCCCNc1nc(C#N)cnc1C#N,MIC,[1],25 µg/mL
same,MIC,[2],100 µg/mL
same,log K,[3],1.1953
same,MIC,[4],> 200 µg/mL
same,MIC,[5],> 200 µg/mL
CCCNc1nc(C#N)cnc1C#N,MIC,[1],200 µg/mL
same,MIC,[2],200 µg/mL
same,log K,[3],0.6497
same,MIC,[4],200 µg/mL
same,MIC,[5],200 µg/mL
